According to ChEMBL document CHEMBL5356993, “Novel pyrazolo[3,4-d]pyrimidine derivatives: design, synthesis, anticancer evaluation, VEGFR-2 inhibition, and antiangiogenic activity” (RSC Med Chem, 2023):

Assays:
Format in all cases: functional
Settings in all cases: read-out: GI
[1] = tested on: MDA-MB-468; experiment: Antiproliferative activity against human MDA-MB-468 cells assessed as cell growth inhibition at 10 uM incubated for 48 hrs by SRB assay relative to control
[2] = tested on: OVCAR-4; experiment: Antiproliferative activity against human OVCAR-4 cells assessed as cell growth inhibition at 10 uM incubated for 48 hrs by SRB assay relative to control
[3] = tested on: KM12; experiment: Antiproliferative activity against human KM12 cells assessed as cell growth inhibition at 10 uM incubated for 48 hrs by SRB assay relative to control
In short: (§1)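 Cells plated in 96-well plates at […] cells/well and preincubated 24 h at 37 °C, 5% CO2. Time-zero plates were TCA-fixed. Compound was diluted in medium with 50 µg/mL gentamicin and cells exposed for 48 h. Adherent cells fixed with 10% final TCA; suspension cells with 16% final TCA. Plates stained with 0.4% SRB in 1% acetic acid, dye solubilized in 10 mM Trizma, absorbance read at 515 nm. Percent growth calculated against time-zero and control.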

[4] = tested on: U-251; experiment: Antiproliferative activity against human U-251 cells assessed as cell growth inhibition at 10 uM incubated for 48 hrs by SRB assay relative to control
In short: (§2)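 Cells pre-incubated 24 h at 37°C, 5% CO2, then exposed to compound (DMSO stock diluted in medium with 50 µg/mL gentamicin) for 48 h. Adherent cells fixed with cold TCA (final 10%, 60 min, 4°C); suspension cells fixed with 16% TCA final. Stained with 0.4% SRB in 1% acetic acid for 10 min, dye solubilized in 10 mM Trizma base, absorbance read at 515 nm. Growth calculated against time-zero and untreated control plates.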

[5] = tested on: UACC-62; experiment: Antiproliferative activity against human UACC-62 cells assessed as cell growth inhibition at 10 uM incubated for 48 hrs by SRB assay relative to control; in short: as §2
[6] = tested on: SK-MEL-5; experiment: Antiproliferative activity against human SK-MEL-5 cells assessed as cell growth inhibition at 10 uM incubated for 48 hrs by SRB assay relative to control; in short: as §1
[7] = tested on: NCI-H23; experiment: Antiproliferative activity against human NCI-H23 cells assessed as cell growth inhibition at 10 uM incubated for 48 hrs by SRB assay relative to control
[8] = tested on: ACHN; experiment: Antiproliferative activity against human ACHN cells assessed as cell growth inhibition at 10 uM incubated for 48 hrs by SRB assay relative to control
[9] = tested on: SK-MEL-28; experiment: Antiproliferative activity against human SK-MEL-28 cells assessed as cell growth inhibition at 10 uM incubated for 48 hrs by SRB assay relative to control; in short: as §1
[10] = tested on: EKVX; experiment: Antiproliferative activity against human EKVX cells assessed as cell growth inhibition at 10 uM incubated for 48 hrs by SRB assay relative to control
[11] = tested on: A549; experiment: Antiproliferative activity against human A549 cells assessed as cell growth inhibition at 10 uM incubated for 48 hrs by SRB assay relative to control
[12] = tested on: HL-60(TB); experiment: Antiproliferative activity against human HL-60(TB) cells assessed as cell growth inhibition at 10 uM incubated for 48 hrs by SRB assay relative to control
In short: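 Cells were plated at […] cells/well and preincubated 24 h at 37°C, 5% CO2, with time-zero plates TCA-fixed. Compound was diluted from DMSO stock in medium with 50 µg/mL gentamicin, then exposed for 48 h. Settled suspension cells were fixed with 80% TCA (final 16%), stained with 0.4% SRB and solubilized in 10 mM Trizma, A515. Growth was taken relative to Tz and control.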

[13] = tested on: IGROV-1; experiment: Antiproliferative activity against human IGROV-1 cells assessed as cell growth inhibition at 10 uM incubated for 48 hrs by SRB assay relative to control
[14] = tested on: OVCAR-8; experiment: Antiproliferative activity against human OVCAR-8 cells assessed as cell growth inhibition at 10 uM incubated for 48 hrs by SRB assay relative to control
[15] = tested on: COLO 205; experiment: Antiproliferative activity against human COLO 205 cells assessed as cell growth inhibition at 10 uM incubated for 48 hrs by SRB assay relative to control
[16] = tested on: T47D; experiment: Antiproliferative activity against human T47D cells assessed as cell growth inhibition at 10 uM incubated for 48 hrs by SRB assay relative to control; in short: as §2
[17] = tested on: K562; experiment: Antiproliferative activity against human K562 cells assessed as cell growth inhibition at 10 uM incubated for 48 hrs by SRB assay relative to control
[18] = tested on: Malme-3M; experiment: Antiproliferative activity against human Malme-3M cells assessed as cell growth inhibition at 10 uM incubated for 48 hrs by SRB assay relative to control
[19] = tested on: SW-620; experiment: Antiproliferative activity against human SW620 cells assessed as cell growth inhibition at 10 uM incubated for 48 hrs by SRB assay relative to control; in short: as §2
[20] = tested on: SK-OV-3; experiment: Antiproliferative activity against human SK-OV-3 cells assessed as cell growth inhibition at 10 uM incubated for 48 hrs by SRB assay relative to control; in short: as §1
[21] = tested on: HCT-116; experiment: Antiproliferative activity against human HCT-116 cells assessed as cell growth inhibition at 10 uM incubated for 48 hrs by SRB assay relative to control
[22] = tested on: MOLT-4; experiment: Antiproliferative activity against human MOLT-4 cells assessed as cell growth inhibition at 10 uM incubated for 48 hrs by SRB assay relative to control
[23] = tested on: SNB-19; experiment: Antiproliferative activity against human SNB-19 cells assessed as cell growth inhibition at 10 uM incubated for 48 hrs by SRB assay relative to control; in short: as §2

Row | Compound | inhibition of growth at 10 µM [1] | inhibition of growth at 10 µM [2] | inhibition of growth at 10 µM [3] | inhibition of growth at 10 µM [4] | inhibition of growth at 10 µM [5] | inhibition of growth at 10 µM [6] | inhibition of growth at 10 µM [7] | inhibition of growth at 10 µM [8] | inhibition of growth at 10 µM [9] | inhibition of growth at 10 µM [10] | inhibition of growth at 10 µM [11] | inhibition of growth at 10 µM [12] | inhibition of growth at 10 µM [13] | inhibition of growth at 10 µM [14] | inhibition of growth at 10 µM [15] | inhibition of growth at 10 µM [16] | inhibition of growth at 10 µM [17] | inhibition of growth at 10 µM [18] | inhibition of growth at 10 µM [19] | inhibition of growth at 10 µM [20] | other results
1 | Cc1nc2c(cnn2-c2ccccc2)c(=O)n1-c1ccc(NC(=O)c2ccc([N+](=O)[O-])cc2)cc1 | 68.6% | 48.2% | 20.4% | < 15% | 39.6% | 82.4% | 50.6% | 39.6% | 18.2% | 69.3% | 33% | 54% | 31.1% | 34.1% | 25.9% | 66.5% | 68.8% | 34% | < 15% | < 15% | inhibition of growth at 10 µM [21]: 55.6%; inhibition of growth at 10 µM [22]: 63.4%; inhibition of growth at 10 µM [23]: 25.4%
2 | Cc1nc2c(cnn2-c2ccccc2)c(=O)n1-c1ccc(N)cc1 | 62.4% | 48.7% | < 15% | < 15% | 34.5% | 66.8% | 40.1% | 27.1% | < 15% | 63.3% | < 15% | < 15% | 15% | < 15% | < 15% | 64.9% | 52.1% | 17.8% | < 15% | < 15% | inhibition of growth at 10 µM [21]: 25.9%; inhibition of growth at 10 µM [22]: < 15%; inhibition of growth at 10 µM [23]: < 15%
3 | Cc1nc2c(cnn2-c2ccccc2)c(=O)n1-c1ccc(/N=C2\C(=O)Nc3ccccc32)cc1 | 51.4% | 43.9% | < 15% | 39.6% | 36.2% | 42.9% | 30.7% | 27.7% | < 15% | 52.1% | < 15% | < 15% | 34.7% | 24.8% | < 15% | 38.3% | 34.4% | 23.1% | < 15% | 19.6% | inhibition of growth at 10 µM [21]: 17.9%; inhibition of growth at 10 µM [22]: 34.1%; inhibition of growth at 10 µM [23]: 36%
4 | COc1ccc(/C=C/C(=O)c2ccc(-n3c(C)nc4c(cnn4-c4ccccc4)c3=O)cc2)cc1 | 88.7% | 34.3% | 68.4% | 25.9% | 50% | 72.3% | 27.6% | 29% | < 15% | 57.1% | < 15% | 55.3% | < 15% | 16.6% | < 15% | 65.3% | 87.6% | 39.5% | 24.9% | < 15% | inhibition of growth at 10 µM [21]: 90.3%; inhibition of growth at 10 µM [22]: 55.3%; inhibition of growth at 10 µM [23]: 18.2%
5 | Cc1nc2c(cnn2-c2ccccc2)c(=O)n1-c1ccc(N2C(=O)c3ccccc3C2=O)cc1 | < 15% | < 15% | < 15% | < 15% | < 15% | < 15% | < 15% | < 15% | < 15% | < 15% | < 15% | < 15% | < 15% | < 15% | < 15% | < 15% | < 15% | < 15% | < 15% | < 15% | inhibition of growth at 10 µM [21]: < 15%; inhibition of growth at 10 µM [22]: < 15%; inhibition of growth at 10 µM [23]: < 15%
6 | Cc1nc2c(cnn2-c2ccccc2)c(=O)n1-c1ccc(N2C(=O)C=CC2=O)cc1 | 18.6% | < 15% | < 15% | < 15% | < 15% | < 15% | < 15% | < 15% | < 15% | < 15% | < 15% | < 15% | < 15% | < 15% | < 15% | < 15% | < 15% | < 15% | < 15% | < 15% | inhibition of growth at 10 µM [21]: < 15%; inhibition of growth at 10 µM [22]: < 15%; inhibition of growth at 10 µM [23]: < 15%
7 | Cc1nc2c(cnn2-c2ccccc2)c(=O)n1-c1ccc(NC(=O)c2ccco2)cc1 | 37.3% | 21.2% | < 15% | < 15% | 16.6% | 23.1% | < 15% | < 15% | < 15% | 26.9% | < 15% | 19.8% | < 15% | < 15% | < 15% | 34% | 30.1% | 16.6% | < 15% | < 15% | inhibition of growth at 10 µM [21]: < 15%; inhibition of growth at 10 µM [22]: < 15%; inhibition of growth at 10 µM [23]: < 15%
8 | CC(=O)Nc1ccc(-n2c(C)nc3c(cnn3-c3ccccc3)c2=O)cc1 | < 15% | 44.8% | < 15% | < 15% | 38.3% | 77.4% | 31.7% | 29.8% | < 15% | 66.8% | < 15% | 28.3% | < 15% | 20% | < 15% | < 15% | 55.4% | 22.3% | < 15% | < 15% | inhibition of growth at 10 µM [21]: 28.9%; inhibition of growth at 10 µM [22]: 43.6%; inhibition of growth at 10 µM [23]: 16.4%
